Source: paper PMC4011022 (Molecular cell, 2014)
Read-outs that look alike come from different tables or passages of the source.

Assays:
[1] = molecular target: T1, CK2α (casein kinase-2 catalytic subunit) (Homo sapiens, UniProt P68400); assay: competition of [3H]IP6 radioligand binding to purified recombinant GST-CK2α
[2] = molecular target: T1, CK2α (casein kinase-2 catalytic subunit); assay type: binding
Procedure, shortened: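 GST-tagged CK2α was expressed in E. coli and purified. Twenty μg, held on glutathione beads, was incubated overnight at 4 °C with [3H]IP6 (10–20 Ci/mmol) in 40 mM Tris pH 8.0, 150 mM NaCl, 1 mM MgCl2, 4% glycerol and 0.1% Triton. Unlabeled IP6 was added over a concentration series as competitor. Controls were buffer or GST alone. Data are mean ± SE of at least three independent experiments.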

T1 sequence (P68400 whole entry): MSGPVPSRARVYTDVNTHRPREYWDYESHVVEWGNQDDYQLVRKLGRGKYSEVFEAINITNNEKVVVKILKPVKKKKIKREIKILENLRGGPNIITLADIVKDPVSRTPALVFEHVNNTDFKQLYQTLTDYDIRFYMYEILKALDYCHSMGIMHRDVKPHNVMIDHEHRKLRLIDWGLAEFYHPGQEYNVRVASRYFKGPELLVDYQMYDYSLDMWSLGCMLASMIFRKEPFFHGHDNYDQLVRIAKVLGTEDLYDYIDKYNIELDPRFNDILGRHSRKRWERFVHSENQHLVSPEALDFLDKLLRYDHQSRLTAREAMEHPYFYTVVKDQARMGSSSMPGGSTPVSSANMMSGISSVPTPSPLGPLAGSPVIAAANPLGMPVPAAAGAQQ

| Structure (SMILES) | IC50 [1] [µM] | IC50 [2] [µM] |
| --- | --- | --- |
| O=P(O)(O)O[C@H]1[C@@H](OP(=O)(O)O)[C@H](OP(=O)(O)O)[C@@H](OP(=O)(O)OP(=O)(O)O)[C@H](OP(=O)(O)O)[C@H]1OP(=O)(O)O [IP7] | ~0.4 | – |
| O=P(O)(O)O[C@H]1[C@H](OP(=O)(O)O)[C@@H](OP(=O)(O)O)[C@H](OP(=O)(O)O)[C@@H](OP(=O)(O)O)[C@H]1OP(=O)(O)O [IP6] | – | 14 |
